Data: ChEMBL document CHEMBL3621084, “Discovery of 2-Pyridinone Aminals: A Prodrug Strategy to Advance a Second Generation of HIV-1 Integrase Strand Transfer Inhibitors” (J Med Chem, 2015)
Converted amounts (≈) assume the structure as drawn.

Columns and labels:
[1] = system: Human immunodeficiency virus 1; assay: Antiviral activity against HIV1 infected in human MT4 cells expressing GFP incubated for 48 to 72 hrs in absence of 50% normal human serum by multiple round viral replication kinetics assay; type: functional
[2] = system: Human immunodeficiency virus 1; assay: Antiviral activity against HIV1 infected in human MT4 cells expressing GFP incubated for 48 to 72 hrs in presence of 50% normal human serum by multiple round viral replication kinetics assay; type: functional
[3] = system: Human immunodeficiency virus 1; assay: Resistance index, ratio of IC50 for antiviral activity against HIV1 expressing integrase E92Q mutant to IC50 for antiviral activity against HIV1 expressing wild type integrase; type: functional
Method in brief: (§1)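 Fold shift computed as the inflection point (IP) against mutant HIV-1 divided by the IP against wild-type virus. Both IPs come from a kinetic HIV replication (viral kinetics) potency assay run in 50% normal human serum (NHS).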

[4] = system: Human immunodeficiency virus 1; assay: Resistance index, ratio of IC50 for antiviral activity against HIV1 expressing integrase Y143R mutant to IC50 for antiviral activity against HIV1 expressing wild type integrase; type: functional; method in brief: as §1
[5] = system: Human immunodeficiency virus 1; assay: Resistance index, ratio of IC50 for antiviral activity against HIV1 expressing integrase Q148R mutant to IC50 for antiviral activity against HIV1 expressing wild type integrase; type: functional; method in brief: as §1
[6] = Plasma clearance in rat; type: ADME, organism-based
[7] = Oral bioavailability in rat; type: ADME, organism-based; conditions: in vivo
[8] = Plasma clearance in dog; type: ADME, organism-based, Canis lupus familiaris
[9] = Oral bioavailability in dog; type: ADME, organism-based, Canis lupus familiaris; conditions: in vivo
[10] = Intrinsic clearance in human hepatocytes at 1 uM by LC-MS/MS method; type: ADME, cell-based, Hepatocyte; conditions: read-out: CLH
[11] = AUC (0 to infinity) in beagle dog at 2 mg/kg, po by LC-MS/MS method; type: ADME, organism-based, Canis lupus familiaris; design: dose 2 mg/kg, route oral, time infinity; conditions: beagle, in vivo
[12] = Solubility in FaSSiF at pH 6.5 at room temperature incubated for 4 hrs; type: physicochemical
[13] = Stability in SGF at pH 1.8 at 37 °C incubated for 4 hrs
[14] = Stability in FaSSiF at pH 6.5 at 37 °C incubated for 4 hrs
[15] = Plasma clearance in beagle dog at 0.5 mg/kg, iv by LC-MS/MS method; type: ADME, organism-based, Canis lupus familiaris
[16] = Volume of distribution at steady state in beagle dog at 0.5 mg/kg, iv by LC-MS/MS method; type: ADME, organism-based, Canis lupus familiaris; conditions: in vivo, read-out: Vdss
[17] = AUC (0 to infinity) in beagle dog at 1 mg/kg, po by LC-MS/MS method; type: ADME, organism-based, Canis lupus familiaris; design: dose 1 mg/kg, route oral, time infinity; conditions: in vivo
[18] = Oral bioavailability in beagle dog at 1 mg/kg by LC-MS/MS method; type: ADME, organism-based, Canis lupus familiaris; conditions: in vivo
[19] = Protein binding in beagle dog plasma at 2.5 uM incubated for 4 hrs by LC-MS/MS detection based equilibrium dialysis method; type: ADME, cell-free, Canis lupus familiaris; conditions: read-out: PPB (converted)
[20] = Protein binding in human plasma at 2.5 uM incubated for 4 hrs by LC-MS/MS detection based equilibrium dialysis method; type: ADME, cell-free; conditions: read-out: PPB (converted)
[21] = molecular target: Cytochrome P450 3A4 (Homo sapiens, UniProt P08684); assay: Time dependent inhibition of CYP3A4 (unknown origin); type: ADME
Sequence of Cytochrome P450 3A4 (P08684 whole entry): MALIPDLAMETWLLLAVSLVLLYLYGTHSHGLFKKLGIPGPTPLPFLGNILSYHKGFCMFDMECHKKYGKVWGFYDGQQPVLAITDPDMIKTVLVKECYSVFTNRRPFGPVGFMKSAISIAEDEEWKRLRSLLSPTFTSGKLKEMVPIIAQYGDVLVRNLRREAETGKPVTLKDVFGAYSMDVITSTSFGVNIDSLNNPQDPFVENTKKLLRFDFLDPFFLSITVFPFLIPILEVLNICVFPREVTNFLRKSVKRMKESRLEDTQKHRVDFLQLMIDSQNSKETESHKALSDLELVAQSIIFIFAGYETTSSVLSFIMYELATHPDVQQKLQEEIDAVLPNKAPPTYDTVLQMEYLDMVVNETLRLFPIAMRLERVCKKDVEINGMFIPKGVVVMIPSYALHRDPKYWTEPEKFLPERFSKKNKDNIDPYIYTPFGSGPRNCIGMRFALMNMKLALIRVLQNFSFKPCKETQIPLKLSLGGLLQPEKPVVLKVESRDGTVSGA

[22] = Solubility in SGF at pH 1.8 at room temperature incubated for 4 hrs; type: physicochemical
[23] = Permeability in LLC-PK1 cells at 1 uM incubated for 3 hrs by LC-MS/MS method; type: ADME, cell-based, Sus scrofa; conditions: pig, read-out: permeability
[24] = Permeability in MDCK2 cells at 1 uM incubated for 3 hrs by LC-MS/MS method; type: ADME, cell-based, Canis lupus familiaris, MDCK-II; conditions: dog, MDCK; read-out: permeability
[25] = system: Canis familiaris; assay: AUC (0 to infinity) in beagle dog assessed as c(1R,2S,5R)-8'-(3-chloro-4-fluorobenzyl)-6'-hydroxy-1-(hydroxymethyl)-2'-methyl-9',10'-dihydro-1'H-spiro[bicyclo[3.1.0]hexane-2,3'-imidazo[5,1-a][2,6]naphthyridine]-1',5',7'(2'H,8'H)-trione evel at 2 mg/kg, po by LC-MS/MS method; type: ADME, organism-based, Canis lupus familiaris; design: dose 2 mg/kg, route oral, time infinity; conditions: in vivo
Method in brief: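 Oral rising-dose studies were run in beagle dogs with prodrugs, at doses normalized to account for the promoiety so that they give the actual parent dose administered. The read-out was plasma exposure (AUC) of the parent compound.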

[26] = Half life in beagle dog at 0.5 mg/kg, iv by LC-MS/MS method; conditions: in vivo

SMILES | IP [1] [nM] | IP [2] [nM] | Ratio IC50 [3] | Ratio IC50 [4] | Ratio IC50 [5] | AUC(0-inf) [11] [µM·h] | solubility at 4 h [12] [µg/mL] | remaining at 4 h [13] [%] | remaining at 4 h [14] [%] | also measured
CC(C)n1c(C(=O)N(C)C)c2c(c(O)c1=O)C(=O)N(Cc1ccc(F)c(Cl)c1)CC2 | 6 | 53 | 1 | 2 | 1 | – | – | – | – | clearance [6]: 2.3 mL/min/kg; bioavailability [7]: 29%; clearance [8]: 2.2 mL/min/kg; bioavailability [9]: 44%; CLint scaled at 1 µM [10]: < 20 mL/min/kg
Cc1nnc(C(=O)NC(C)(C)c2nc(C(=O)NCc3ccc(F)cc3)c(O)c(=O)n2C)o1 | 9 | 53 | – | – | – | – | – | – | – | –
C[C@@H](CN1C(=O)c2c3c(c(O)c(=O)n2[C@@]12CC[C@H]1C[C@H]12)C(=O)N(Cc1ccc(F)c(Cl)c1)CC3)OP(=O)(O)O | 1580 | – | – | – | – | 6.8 | 2300 (≈ 3950 µM) | > 98 | > 98 | –
C[C@@H](CN1C(=O)c2c3c(c(O)c(=O)n2[C@@]12CC[C@H]1C[C@H]12)C(=O)N(Cc1ccc(F)c(Cl)c1)CC3)OC(=O)[C@@H](N)CCCCN | 40 | – | – | – | – | 6.8 | > 2000 | 90 | 90 | –
CN1C(=O)c2c3c(c(O)c(=O)n2[C@]12CC[C@@H]1C[C@@]12CO)C(=O)N(Cc1ccc(F)c(Cl)c1)CC3 | 3 | 32 | 1 | 1 | 1 | – | 30 (≈ 61.5 µM) | – | – | clearance [15]: 1.9 mL/min/kg; Vd [16]: 0.4 L/kg; AUC(0-inf) [17]: 4.9 µM·h; bioavailability [18]: 26%; fraction unbound at 4 h, 2.5 µM [19]: 0.014; fraction unbound at 4 h, 2.5 µM [20]: 0.02; TDI [21]: Not Active; solubility at 4 h [22]: 17 µg/mL (≈ 34.8 µM); Papp at 3 h, 1 µM [23]: 6.7 ×10⁻⁶ cm/s; Papp at 3 h, 1 µM [24]: 8.4 ×10⁻⁶ cm/s; AUC [25]: 8 µM·h; half-life [26]: 5 h
